Activity calls are given as the source filed them. No cut-off for these calls is given here.
Assays:
[1] = molecular target: Neuronal acetylcholine receptor; alpha4/beta2 (Rattus norvegicus, UniProt P09483+P12390); experiment: Displacement of [3H]epibatidine from rat alpha4beta2 nAChR expressed in HEK293 cell membranes after 4 hrs by scintillation counting method
Method in brief: (§1)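 Membranes from HEK293 lines stably expressing α3β4, α4β4 or α4β2 nAChR, [3H]epibatidine competition binding. Ki came from concentration-inhibition curves. Means of 3–5 experiments in duplicate.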

[2] = molecular target: Neuronal acetylcholine receptor; alpha4/beta4 (Rattus norvegicus, UniProt P09483+P12392); experiment: Displacement of [3H]epibatidine from rat alpha4beta4 nAChR expressed in HEK293 cell membranes after 4 hrs by scintillation counting method; method in brief: as §1
Neuronal acetylcholine receptor; alpha4/beta4, sequence (P09483 whole entry): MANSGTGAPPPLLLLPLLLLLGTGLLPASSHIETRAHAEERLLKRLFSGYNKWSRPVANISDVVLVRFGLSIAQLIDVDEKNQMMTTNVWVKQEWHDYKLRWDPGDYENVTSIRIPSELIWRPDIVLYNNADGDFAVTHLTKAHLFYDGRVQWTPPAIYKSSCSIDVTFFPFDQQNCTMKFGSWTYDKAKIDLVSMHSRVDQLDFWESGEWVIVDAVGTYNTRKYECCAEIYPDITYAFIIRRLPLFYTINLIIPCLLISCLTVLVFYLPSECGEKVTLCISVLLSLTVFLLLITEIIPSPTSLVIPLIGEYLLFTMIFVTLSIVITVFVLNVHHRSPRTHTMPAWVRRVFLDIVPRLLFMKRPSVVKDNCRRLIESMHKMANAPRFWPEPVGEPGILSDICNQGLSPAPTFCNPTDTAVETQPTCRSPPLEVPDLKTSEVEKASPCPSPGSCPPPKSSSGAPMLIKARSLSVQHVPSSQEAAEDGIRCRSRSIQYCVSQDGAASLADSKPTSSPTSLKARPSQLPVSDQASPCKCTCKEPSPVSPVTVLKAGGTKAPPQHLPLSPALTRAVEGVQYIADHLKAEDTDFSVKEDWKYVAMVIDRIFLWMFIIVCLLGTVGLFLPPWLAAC
Neuronal acetylcholine receptor; alpha4/beta4, sequence (P12392 whole entry): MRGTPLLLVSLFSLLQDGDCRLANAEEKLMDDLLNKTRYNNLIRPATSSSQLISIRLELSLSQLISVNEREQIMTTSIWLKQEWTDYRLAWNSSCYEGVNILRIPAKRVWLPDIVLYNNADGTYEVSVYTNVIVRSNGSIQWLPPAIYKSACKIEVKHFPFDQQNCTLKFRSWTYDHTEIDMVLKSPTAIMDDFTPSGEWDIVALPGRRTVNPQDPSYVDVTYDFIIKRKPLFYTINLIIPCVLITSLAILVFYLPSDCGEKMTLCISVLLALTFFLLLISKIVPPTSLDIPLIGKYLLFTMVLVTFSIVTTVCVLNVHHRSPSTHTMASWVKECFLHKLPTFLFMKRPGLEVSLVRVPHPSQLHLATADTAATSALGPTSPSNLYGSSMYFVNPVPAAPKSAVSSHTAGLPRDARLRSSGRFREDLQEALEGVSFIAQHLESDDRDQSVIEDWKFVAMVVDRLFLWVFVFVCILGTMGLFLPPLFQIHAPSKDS

[3] = molecular target: T1, Neuronal acetylcholine receptor; alpha3/beta4 (Rattus norvegicus, UniProt P04757+P12392); experiment: Displacement of [3H]epibatidine from rat alpha3beta4 nAChR expressed in HEK293 cell membranes after 4 hrs by scintillation counting method; method in brief: as §1
T1 sequence (P04757 whole entry): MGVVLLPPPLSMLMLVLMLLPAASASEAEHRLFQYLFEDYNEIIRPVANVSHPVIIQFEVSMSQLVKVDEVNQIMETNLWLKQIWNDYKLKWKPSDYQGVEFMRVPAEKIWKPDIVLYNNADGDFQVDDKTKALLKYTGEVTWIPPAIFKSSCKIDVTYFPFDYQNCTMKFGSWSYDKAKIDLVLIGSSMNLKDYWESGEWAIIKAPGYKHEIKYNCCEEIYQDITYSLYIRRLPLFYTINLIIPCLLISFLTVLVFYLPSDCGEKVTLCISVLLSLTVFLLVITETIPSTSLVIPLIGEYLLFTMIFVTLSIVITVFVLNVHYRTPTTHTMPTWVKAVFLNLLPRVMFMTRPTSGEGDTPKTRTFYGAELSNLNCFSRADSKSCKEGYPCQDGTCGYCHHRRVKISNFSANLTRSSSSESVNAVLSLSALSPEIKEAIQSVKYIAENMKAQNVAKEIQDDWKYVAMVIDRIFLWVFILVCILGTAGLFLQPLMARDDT
T1 sequence (P12392 whole entry): as the sequence (P12392 whole entry) above

[4] = molecular target: T1, Neuronal acetylcholine receptor; alpha3/beta4; experiment: Antagonist activity at rat alpha3beta4 nAChR expressed in HEK293 cells assessed as inhibition of (S)-nicotine-induced […] response measured up to 90 secs by FMP assay; assay type: cell-based
Method in brief: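 Rat α3β4 nAChR in stably expressing HEK293 cells, FLIPR Membrane Potential Blue assay. Antagonist mode against (S)-nicotine at EC70–EC90. IC50 derived from concentration-inhibition curves. Means of 3–5 experiments in duplicate.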

[5] = molecular target: Nicotinic acetylcholine receptor alpha-4/beta-2 (Mus musculus, UniProt Q8R493+Q9ERK7); experiment: Antagonist activity at mouse alpha4beta2 nAChR expressed in HEK293 cells assessed as inhibition of (S)-nicotine-induced […] response measured up to 90 secs by FMP assay; assay type: cell-based
Nicotinic acetylcholine receptor alpha-4/beta-2, sequence (Q9ERK7 whole entry): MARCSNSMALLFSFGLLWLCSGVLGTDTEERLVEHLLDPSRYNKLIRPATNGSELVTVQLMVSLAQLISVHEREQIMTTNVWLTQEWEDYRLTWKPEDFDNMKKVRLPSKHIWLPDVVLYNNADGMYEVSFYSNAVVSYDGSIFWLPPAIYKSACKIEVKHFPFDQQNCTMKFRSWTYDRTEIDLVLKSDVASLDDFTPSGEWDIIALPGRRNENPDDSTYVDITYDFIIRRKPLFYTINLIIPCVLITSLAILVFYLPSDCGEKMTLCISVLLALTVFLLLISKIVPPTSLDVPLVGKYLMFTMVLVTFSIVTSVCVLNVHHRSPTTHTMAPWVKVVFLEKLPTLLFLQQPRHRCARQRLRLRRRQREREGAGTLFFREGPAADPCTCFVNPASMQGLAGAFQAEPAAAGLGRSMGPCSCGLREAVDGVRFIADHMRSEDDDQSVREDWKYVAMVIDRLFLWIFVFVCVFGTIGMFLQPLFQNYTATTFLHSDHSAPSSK
Nicotinic acetylcholine receptor alpha-4/beta-2, sequence (Q8R493 whole entry): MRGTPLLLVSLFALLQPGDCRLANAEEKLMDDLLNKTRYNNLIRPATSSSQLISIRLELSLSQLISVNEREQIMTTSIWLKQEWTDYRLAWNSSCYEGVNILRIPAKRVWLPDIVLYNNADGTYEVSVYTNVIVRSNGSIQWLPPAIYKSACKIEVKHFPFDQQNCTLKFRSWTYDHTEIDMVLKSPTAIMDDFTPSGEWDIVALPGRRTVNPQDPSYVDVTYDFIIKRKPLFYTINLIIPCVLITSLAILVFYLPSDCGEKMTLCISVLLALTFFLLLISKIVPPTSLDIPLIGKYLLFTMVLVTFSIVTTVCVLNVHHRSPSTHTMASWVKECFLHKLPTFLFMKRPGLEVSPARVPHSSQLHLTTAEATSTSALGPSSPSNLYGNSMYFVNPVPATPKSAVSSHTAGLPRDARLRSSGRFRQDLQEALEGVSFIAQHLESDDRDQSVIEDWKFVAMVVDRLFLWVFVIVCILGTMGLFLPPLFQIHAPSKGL
Method in brief: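 Mouse α4β2 nAChR in stably expressing HEK293T cells, FLIPR Membrane Potential Blue assay. IC50 came from concentration-inhibition curves. Means of 3–5 experiments in duplicate.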

[6] = molecular target: T2, Neuronal acetylcholine receptor subunit alpha-7 (Homo sapiens, UniProt P36544); experiment: Agonist activity at human alpha7 nAChR expressed in HEK293 cells co-expressing Ric-3/NACHO assessed as induction of calcium mobilization at 10 uM measured up to 90 secs in presence of PNU-120596 by FLIPR assay; assay type: cell-based
T2 sequence (P36544 whole entry): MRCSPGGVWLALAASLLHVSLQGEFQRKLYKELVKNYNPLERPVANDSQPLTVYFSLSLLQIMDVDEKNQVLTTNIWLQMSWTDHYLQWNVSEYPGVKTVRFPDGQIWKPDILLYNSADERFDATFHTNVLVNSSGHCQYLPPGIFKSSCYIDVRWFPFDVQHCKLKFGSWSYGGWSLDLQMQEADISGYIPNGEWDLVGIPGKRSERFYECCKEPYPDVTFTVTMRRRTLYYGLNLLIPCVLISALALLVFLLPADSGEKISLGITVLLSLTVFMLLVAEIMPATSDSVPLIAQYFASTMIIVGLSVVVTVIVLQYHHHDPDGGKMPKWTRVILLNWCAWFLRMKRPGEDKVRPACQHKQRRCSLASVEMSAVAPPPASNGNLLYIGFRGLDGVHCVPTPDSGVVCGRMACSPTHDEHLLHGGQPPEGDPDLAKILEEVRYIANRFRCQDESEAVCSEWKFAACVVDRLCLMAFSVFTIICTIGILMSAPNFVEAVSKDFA

[7] = molecular target: T2, Neuronal acetylcholine receptor subunit alpha-7; experiment: Agonist activity at human alpha7 nAChR expressed in HEK293 cells co-expressing Ric-3/NACHO assessed as induction of calcium mobilization at 1 to 3 uM measured up to 90 secs in presence of PNU-120596 by FLIPR assay; assay type: cell-based
[8] = molecular target: T2, Neuronal acetylcholine receptor subunit alpha-7; experiment: Agonist activity at human alpha7 nAChR expressed in HEK293 cells co-expressing Ric-3/NACHO assessed as induction of calcium mobilization at 0.3 to 3 uM measured up to 90 secs in presence of PNU-120596 by FLIPR assay; assay type: cell-based
[9] = molecular target: T2, Neuronal acetylcholine receptor subunit alpha-7; experiment: Agonist activity at human alpha7 nAChR expressed in HEK293 cells co-expressing Ric-3/NACHO assessed as induction of calcium mobilization at >= 10 uM measured up to 90 secs in presence of PNU-120596 by FLIPR assay; assay type: cell-based
[10] = molecular target: Neuronal acetylcholine receptor; alpha4/beta2 (Homo sapiens, UniProt P17787+P43681); experiment: Displacement of [3H]cytisine from human alpha4beta2 nAChR expressed in human SH-EP1 cell membranes after 75 mins by liquid scintillation spectrometry
Neuronal acetylcholine receptor; alpha4/beta2 (Homo sapiens, UniProt P17787+P43681), sequence (P17787 whole entry): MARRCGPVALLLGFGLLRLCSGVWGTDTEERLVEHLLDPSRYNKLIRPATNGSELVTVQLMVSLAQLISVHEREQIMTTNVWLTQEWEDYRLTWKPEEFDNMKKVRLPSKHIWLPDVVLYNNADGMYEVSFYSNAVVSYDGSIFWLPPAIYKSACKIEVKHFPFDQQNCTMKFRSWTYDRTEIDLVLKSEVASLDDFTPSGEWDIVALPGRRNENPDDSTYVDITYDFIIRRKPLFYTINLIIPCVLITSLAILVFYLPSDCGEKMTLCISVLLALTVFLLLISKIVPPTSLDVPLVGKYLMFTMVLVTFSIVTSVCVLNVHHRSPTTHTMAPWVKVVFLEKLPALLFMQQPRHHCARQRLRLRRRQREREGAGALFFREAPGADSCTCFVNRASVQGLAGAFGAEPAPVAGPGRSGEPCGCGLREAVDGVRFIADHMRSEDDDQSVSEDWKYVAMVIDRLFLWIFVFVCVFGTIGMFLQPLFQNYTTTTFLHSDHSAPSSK
Neuronal acetylcholine receptor; alpha4/beta2 (Homo sapiens, UniProt P17787+P43681), sequence (P43681 whole entry): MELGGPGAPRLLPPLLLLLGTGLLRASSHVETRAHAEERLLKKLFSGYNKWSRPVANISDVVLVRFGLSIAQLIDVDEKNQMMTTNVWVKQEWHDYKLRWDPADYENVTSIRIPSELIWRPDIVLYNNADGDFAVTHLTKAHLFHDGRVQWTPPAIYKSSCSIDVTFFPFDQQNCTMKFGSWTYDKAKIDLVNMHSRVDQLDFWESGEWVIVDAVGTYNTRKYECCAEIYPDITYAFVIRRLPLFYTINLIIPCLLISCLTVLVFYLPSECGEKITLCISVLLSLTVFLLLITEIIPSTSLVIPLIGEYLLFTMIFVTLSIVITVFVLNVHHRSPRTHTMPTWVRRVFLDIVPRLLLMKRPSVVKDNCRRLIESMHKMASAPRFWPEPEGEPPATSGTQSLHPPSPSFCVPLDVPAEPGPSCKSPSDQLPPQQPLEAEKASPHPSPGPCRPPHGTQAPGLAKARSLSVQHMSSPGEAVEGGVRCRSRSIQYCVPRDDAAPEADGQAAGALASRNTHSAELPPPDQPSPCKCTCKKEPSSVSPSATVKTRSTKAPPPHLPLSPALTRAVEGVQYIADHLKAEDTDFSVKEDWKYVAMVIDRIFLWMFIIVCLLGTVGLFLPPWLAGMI

[11] = molecular target: Neuronal acetylcholine receptor; alpha4/beta2 (Rattus norvegicus) (UniProt P09483+P12390); experiment: Potency index, ratio of DHbetaE Ki to test compound Ki for rat alpha4beta2 nAChR; assay type: protein-complex assay
[12] = molecular target: T2, Neuronal acetylcholine receptor subunit alpha-7; experiment: Agonist activity at human alpha7 nAChR expressed in HEK293 cells co-expressing Ric-3/NACHO assessed as induction of calcium mobilization measured up to 90 secs in presence of PNU-120596 by FLIPR assay; assay type: cell-based
Method in brief: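 Human α7 nAChR stably co-expressed with Ric-3 and NACHO in HEK293 cells, Ca2+/Fluo-4 fluorescence assay. Assay buffer held 3 μM PNU-120596 (α7 PAM) to slow desensitization. Agonist concentration-response curves gave EC50 and Rmax. Means of 3–5 experiments run in duplicate.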

[13] = molecular target: Neuronal acetylcholine receptor; alpha4/beta4 (Rattus norvegicus) (UniProt P09483+P12392); experiment: Potency index, ratio of DHbetaE Ki to test compound Ki for rat alpha4beta4 nAChR; assay type: protein-complex assay
[14] = molecular target: Neuronal acetylcholine receptor; alpha3/beta4 (Rattus norvegicus) (UniProt P04757+P12392); experiment: Potency index, ratio of DHbetaE Ki to test compound Ki for rat alpha3beta4 nAChR; assay type: protein-complex assay
[15] = Selectivity ratio of IC50 for rat alpha3beta4 nAChR to IC50 for mouse alpha4beta2 nAChR
Mus musculus [16] = experiment: Anti-depressant like activity in mouse assessed as increase in swimming activity at 10 mg/kg, sc administered 15 mins prior to testing by forced swim test; assay type: functional, organism-based
Method in brief: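 Mice (n = 9–10) placed singly in a 16 cm beaker filled with water to 20 cm at 23.5–24.5 °C. Total swim distance over the 6 min test was recorded by overhead camera. Analysed by one-way ANCOVA, then planned pairwise comparisons of predicted means.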

Mus musculus [17] = experiment: Anti-depressant like activity in sc dosed mouse assessed as increase in swimming activity administered 15 mins prior to testing by forced swim test; assay type: functional, organism-based
Method in brief: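 Mouse forced swim test, n = 9–10 per group, doses 1, 3 and 10 mg/kg. Each mouse was placed in a 16 cm diameter beaker with 20 cm of water at 23.5–24.5 °C for 6 min. Camera-tracked total swim distance was scored after the first minute. Analysed by one-way ANCOVA with planned pairwise comparisons.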

Neuronal acetylcholine receptor; alpha4/beta2 (Rattus norvegicus, UniProt P09483+P12390), sequence (P09483 whole entry): as the sequence (P09483 whole entry) above
Neuronal acetylcholine receptor; alpha4/beta2 (Rattus norvegicus, UniProt P09483+P12390), sequence (P12390 whole entry): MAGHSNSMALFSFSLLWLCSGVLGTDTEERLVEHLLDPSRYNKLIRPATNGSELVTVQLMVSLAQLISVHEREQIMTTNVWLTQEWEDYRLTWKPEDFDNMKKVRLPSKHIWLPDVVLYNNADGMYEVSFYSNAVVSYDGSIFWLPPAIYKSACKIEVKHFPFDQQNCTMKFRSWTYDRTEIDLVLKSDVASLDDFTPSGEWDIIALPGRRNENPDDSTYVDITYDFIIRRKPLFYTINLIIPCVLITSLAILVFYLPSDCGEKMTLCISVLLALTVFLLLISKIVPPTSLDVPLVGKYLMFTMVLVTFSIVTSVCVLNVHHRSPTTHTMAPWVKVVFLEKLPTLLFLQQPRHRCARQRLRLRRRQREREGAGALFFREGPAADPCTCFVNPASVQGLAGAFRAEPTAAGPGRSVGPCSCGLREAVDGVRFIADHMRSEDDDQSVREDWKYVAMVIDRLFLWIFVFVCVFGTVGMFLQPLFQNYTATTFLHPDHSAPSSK

SMILES	Ki [1]	Ki [2]	Ki [3]	IC50 [4]	IC50 [5]	Activity [7]	Activity [8]	Activity [9]	Ratio Ki [11]	EC50 [12]	Ratio Ki [13]	Ratio Ki [14]	Ratio IC50 [15]	Activity [6]	Ki [10]	Activity (Mus musculus [16])	Activity (Mus musculus [17])
COc1cc2c(cc1O)CCN1CC=C3C=C[C@H](OC)C[C@]321 [ERYSODINE]															0.05 µM		
C[N+]12CCC[C@@H]1c1cc3c(cc1CC2)OCO3 (stereo partly drawn)	0.045 µM	2.7 µM	11 µM	50 µM	0.22 µM				10	1.6 µM	10	10	230			Active	
c1c2c(cc3c1OCO3)[C@H]1CCCN1CC2	0.17 µM	6.6 µM	100 µM	> 100 µM	1.3 µM									Active			Dose-dependent effect

Second part, led by results:

Ki [1]	Ki [2]	Ki [3]	IC50 [4]	IC50 [5]	Activity [7]	Activity [8]	Activity [9]	Ratio Ki [11]	EC50 [12]	Ratio Ki [13]	Ratio Ki [14]	Ratio IC50 [15]	SMILES	Activity [6]	Ki [10]	Activity (Mus musculus [16])	Activity (Mus musculus [17])
> 100 µM	> 100 µM	> 100 µM	> 100 µM	> 100 µM									COc1ccc(CC2c3cc(OC)c(OC)cc3CC[N+]2(C)C)cc1OC (stereo not drawn)	Active			
0.47 µM	50 µM	30 µM	> 300 µM	7.2 µM	Dose-dependent effect	Dose-dependent effect	inactive						COc1cc2c(cc1OCc1ccccc1)CC[N+](C)(C)C2				

Source: ChEMBL document CHEMBL4052830, “Dual Nicotinic Acetylcholine Receptor α4β2 Antagonists/α7 Agonists: Synthesis, Docking Studies, and Pharmacological Evaluation of Tetrahydroisoquinolines and Tetrahydroisoquinolinium Salts” (J Med Chem, 2018)
